Laboratory results: ChEMBL document CHEMBL1687936, “Radiosynthesis and biological evaluation of L- and D-S-(3-[18F]fluoropropyl)homocysteine for tumor imaging using positron emission tomography” (J Med Chem, 2011)

Tests used:
[1] = Metabolic stability in human A375 cells xenografted in BALB/c nude mouse assessed as radioactivity after 2 by HPLC analysis; format: ADME, cell-based, A-375; conditions: in vivo
Method in brief: (§1)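 A375-tumored Balb/c nude mice received 18-20 MBq tracer iv. Plasma and urine were spiked with unlabeled FPHCys and KF and injected directly; tissues were sonicated in saline with carrier and centrifuged at 6000g. Radio-HPLC on C18 with methanol/phosphate buffer pH 6 gave intact fraction as authentic peak over total activity, at 0.25, 1 and 2 h.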

[2] = test system: Muscle tissue; test: Biodistribution in muscle of BALB/c nude mouse xenografted with human A375 cells at 0.8 to 1 MBq, iv after 30 mins by gamma-counter; format: ADME, organism-based, A-375; conditions: in vivo, 0.5 h
Method in brief: (§2)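 Female Balb/c nude mice with s.c. A375 flank tumors, studied 26 days after tumor induction. Tracer 0.8-1 MBq in 100 μL saline given i.v. Groups of n = 5 killed at 15, 30, 60 and 120 min. Organs weighed and counted in a γ-counter against dilutions of the injected dose. Values are % ID/g wet tissue, mean ± SD.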

[3] = Biodistribution in tumor of BALB/c nude mouse xenografted with human A375 cells at 0.8 to 1 MBq, iv after 30 mins by gamma-counter; format: ADME, organism-based, Neoplasm, A-375; conditions: in vivo, 0.5 h; method in brief: as §2
[4] = test system: HT-29; test: Cellular uptake in human HT-29 cells assessed as accumulation per 10^5 cells after 4 hours by gamma-counter; format: ADME, cell-based; conditions: ht-29, 4 h
Method in brief: (§3)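 Cells seeded at 2.5 × 10^5 per well in RPMI-1640 with 10% FBS and 2 mM L-glutamine, attached overnight, then washed with warm PBS. Incubated at 37 °C with 0.37 MBq [18F]tracer in PBS for 2–240 min. Cells washed with ice-cold PBS, lysed in 0.2 N NaOH and counted by γ-counter. Read as % applied dose per 10^5 cells, decay-corrected, n = 3.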

[5] = test system: Brain; test: Biodistribution in brain of BALB/c nude mouse xenografted with human A375 cells at 0.8 to 1 MBq, iv after 60 mins by gamma-counter; format: ADME, organism-based, A-375; conditions: in vivo, 1 h; method in brief: as §2
[6] = test system: Blood; test: Biodistribution in blood of BALB/c nude mouse xenografted with human A375 cells at 0.8 to 1 MBq, iv after 60 mins by gamma-counter; format: ADME, organism-based, A-375; conditions: in vivo, 1 h; method in brief: as §2
[7] = test system: Bone; test: Biodistribution in bone of BALB/c nude mouse xenografted with human A375 cells at 0.8 to 1 MBq, iv after 60 mins by gamma-counter; format: ADME, organism-based, Bone element, A-375; conditions: in vivo, 1 h; method in brief: as §2
[8] = test system: Heart; test: Biodistribution in heart of BALB/c nude mouse xenografted with human A375 cells at 0.8 to 1 MBq, iv after 120 mins by gamma-counter; format: ADME, organism-based, A-375; conditions: in vivo, 2 h; method in brief: as §2
[9] = test system: Bone; test: Biodistribution in bone of BALB/c nude mouse xenografted with human A375 cells at 0.8 to 1 MBq, iv after 15 mins by gamma-counter; format: ADME, organism-based, Bone element, A-375; conditions: in vivo, 0.25 h; method in brief: as §2
[10] = test system: Pancreas; test: Metabolic stability in pancreas of BALB/c nude mouse xenografted with human A375 cells assessed as radioactivity after 0.25 to 1 hrs by HPLC analysis; format: ADME, tissue-based, A-375; conditions: in vivo; method in brief: as §1
[11] = test system: Spleen; test: Biodistribution in spleen of BALB/c nude mouse xenografted with human A375 cells at 0.8 to 1 MBq, iv after 30 mins by gamma-counter; format: ADME, organism-based, A-375; conditions: in vivo, 0.5 h; method in brief: as §2
[12] = test system: Pancreas; test: Metabolic stability in pancreas of BALB/c nude mouse xenografted with human A375 cells assessed as radioactivity after 1 hrs by HPLC analysis; format: ADME, tissue-based, A-375; conditions: in vivo; method in brief: as §1
[13] = test system: A-375; test: Cellular uptake in human A375 cells after 2 mins by gamma-counter; format: ADME, cell-based; conditions: a-375, 2 min
Method in brief: (§4)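 A375 cells grown in RPMI-1640 with 10% FBS and 2 mM L-glutamine; 2.5×10^5 seeded per well overnight, counts done in triplicate. After a warm PBS wash, cells got 0.37 MBq tracer in 500 μL PBS at 37 °C. Stopped with ice-cold PBS wash, lysed in 0.2 N NaOH, counted in a γ-counter. Decay-corrected % applied dose per 10^5 cells, mean ± SD, n = 3.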

[14] = test system: Spleen; test: Biodistribution in spleen of BALB/c nude mouse xenografted with human A375 cells at 0.8 to 1 MBq, iv after 120 mins by gamma-counter; format: ADME, organism-based, A-375; conditions: in vivo, 2 h; method in brief: as §2
[15] = test system: Brain; test: Drug level in brain cortex extract of BALB/c nude mouse xenografted with human A375 cells assessed as radioactivity in protein fraction after 0.25 to 2 hrs; format: ADME, tissue-based, A-375; conditions: in vivo
Method in brief: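 Female Balb/c nude mice bore subcutaneous A375 flank tumors and received 18-20 MBq tracer iv. Plasma or tissue was sonicated in 10% TCA with unlabeled FPHCys and KF, then centrifuged at 6000g; the pellet was re-extracted twice. Protein-bound fraction is pellet versus supernatant radioactivity, sampled at 0.25, 1 and 2 h.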

[16] = test system: Lung; test: Biodistribution in lungs of BALB/c nude mouse xenografted with human A375 cells at 0.8 to 1 MBq, iv after 120 mins by gamma-counter; format: ADME, organism-based, A-375; conditions: in vivo, 2 h; method in brief: as §2
[17] = Biodistribution in tumor of BALB/c nude mouse xenografted with human A375 cells at 0.8 to 1 MBq, iv after 15 mins by gamma-counter; format: ADME, organism-based, Neoplasm, A-375; conditions: in vivo, 0.25 h; method in brief: as §2
[18] = test system: A-375; test: Drug uptake in human A375 cells in presence of amino acid transport system A inhibitor MeAIB; format: ADME, cell-based
Method in brief: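 Cells were prepared as for the uptake assay and preincubated at 37 °C with inhibitor at 12.5 mmol/L in PBS; controls received PBS. 0.37 MBq [18F]tracer was added and incubated 30 min at 37 °C. Cells were washed cold, lysed and γ-counted. Uptake is given as % of the control group, n = 3.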

[19] = test system: A-375; test: Cellular uptake in human A375 cells assessed as accumulation per 10^5 cells after 60 mins by gamma-counter; format: ADME, cell-based; conditions: a-375, 1 h; method in brief: as §3
[20] = test system: Blood; test: Biodistribution in blood of BALB/c nude mouse xenografted with human A375 cells at 0.8 to 1 MBq, iv after 30 mins by gamma-counter; format: ADME, organism-based, A-375; conditions: in vivo, 0.5 h; method in brief: as §2
[21] = test system: Brain; test: Metabolic stability in brain of BALB/c nude mouse xenografted with human A375 cells assessed as radioactivity after 0.25 to 1 hrs by HPLC analysis; format: ADME, tissue-based, A-375; conditions: in vivo; method in brief: as §1
[22] = test system: Urinary bladder; test: Biodistribution in bladder of BALB/c nude mouse xenografted with human A375 cells after 60 mins by PET/CT imaging; format: ADME, organism-based, A-375; conditions: in vivo, 1 h
Method in brief: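 Female Balb/c nude mice with A375 tumors (1×10^6 cells in Ca/Mg-free PBS injected s.c. in left flank at 6 weeks old). Mice under isoflurane in oxygen. 10 min CT scan, then 18-20 MBq tracer in 100 μL saline given i.v. with a 2 h PET acquisition. Coronal images at 60 min postinjection; n = 3.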

[23] = test system: Pancreas; test: Biodistribution in pancreas of BALB/c nude mouse xenografted with human A375 cells at 0.8 to 1 MBq, iv after 15 mins by gamma-counter; format: ADME, organism-based, A-375; conditions: in vivo, 0.25 h; method in brief: as §2
[24] = test system: Pancreas; test: Biodistribution in pancreas of BALB/c nude mouse xenografted with human A375 cells at 0.8 to 1 MBq, iv after 60 mins by gamma-counter; format: ADME, organism-based, A-375; conditions: in vivo, 1 h; method in brief: as §2
[25] = test system: Heart; test: Biodistribution in heart of BALB/c nude mouse xenografted with human A375 cells at 0.8 to 1 MBq, iv after 15 mins by gamma-counter; format: ADME, organism-based, A-375; conditions: in vivo, 0.25 h; method in brief: as §2
[26] = test system: Brain; test: Metabolic stability in brain of BALB/c nude mouse xenografted with human A375 cells assessed as radioactivity after 1 hrs by HPLC analysis; format: ADME, tissue-based, A-375; conditions: in vivo; method in brief: as §1
[27] = test system: A-375; test: Cellular uptake in human A375 cells after 15 to 60 mins by gamma-counter; format: ADME, cell-based; method in brief: as §4
[28] = test system: A-375; test: Cellular uptake in human A375 cells assessed as accumulation per 10^5 cells after 15 to 60 mins by gamma-counter; format: ADME, cell-based; method in brief: as §3

Compound: Cl.N[C@@H](CCSCCC[18F])C(=O)O
- Stability [1]: 78%
- Drug uptake [2]: 4.2 % ID/g
- Drug uptake [3]: 8.28 % ID/g
- Drug uptake [4]: 2%
- Drug uptake [5]: 1.3 % ID/g
- Drug uptake [6]: 2.32 % ID/g
- Drug uptake [7]: 2.31 % ID/g
- Drug uptake [8]: 1.37 % ID/g
- Drug uptake [9]: 3.33 % ID/g
- Stability [10]: 85%
- Drug uptake [11]: 4.18 % ID/g
- Stability [12]: 30%
- Drug uptake [13]: > 50%
- Drug uptake [14]: 1.39 % ID/g
- Drug uptake [15]: 1%
- Drug uptake [16]: 1.63 % ID/g
- Drug uptake [17]: 9.41 % ID/g
- Drug uptake [18]: Active
- Drug uptake [19]: 9%
- Drug uptake [20]: 4.44 % ID/g
- Stability [21]: 85%
- Drug uptake [22]: Active
- Drug uptake [23]: 14.3 % ID/g
- Drug uptake [24]: 6.97 % ID/g
- Drug uptake [25]: 5.08 % ID/g
- Stability [26]: 90%

Compound: Cl.N[C@H](CCSCCC[18F])C(=O)O
- Drug uptake [2]: 1.97 % ID/g
- Drug uptake [3]: 5.87 % ID/g
- Drug uptake [4]: 1.6%
- Drug uptake [27]: Active
- Drug uptake [5]: 0.75 % ID/g
- Drug uptake [6]: 0.89 % ID/g
- Drug uptake [7]: 1.63 % ID/g
- Drug uptake [8]: 0.4 % ID/g
- Drug uptake [9]: 2.55 % ID/g
- Drug uptake [28]: 6.8%
- Stability [10]: 85%
- Drug uptake [11]: 2.83 % ID/g
- Drug uptake [14]: 0.31 % ID/g
- Drug uptake [15]: 1%
- Drug uptake [16]: 0.85 % ID/g
- Drug uptake [17]: 6.01 % ID/g
- Drug uptake [18]: Active
- Drug uptake [20]: 2.51 % ID/g
- Stability [21]: 85%
- Drug uptake [22]: Active
- Drug uptake [23]: 37.1 % ID/g
- Drug uptake [24]: 4.79 % ID/g
- Drug uptake [25]: 3.92 % ID/g
- Stability [26]: 90%
